The values below come from ChEMBL document CHEMBL1153319, “Dancing of the second aromatic residue around the 6,8-diazabicyclo[3.2.2]nonane framework: influence on sigma receptor affinity and cytotoxicity” (J Med Chem, 2009).

One test has as its system 5637. Briefly: Cytotoxicity against human 5637 cells after 96 hrs by crystal violet staining. The class given is functional, cell-based. Particulars: Homo sapiens, 5637, 96 h. Put shortly: (§1)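 Human tumour lines from DSMZ given a 20 µM primary screen for 96 h at 37 °C. Those cutting growth >50% versus untreated controls were then tested at 5 serial dilutions (DMSO stocks) for 96 h. Remaining cell density read by crystal violet staining. IC50 from least-squares dose-response fit using concentrations giving T/C 10–90%.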

The nature of test [1]: Displacement of [3H]1,3-ditolylguanine from sigma 2 receptor in rat liver membrane by solid scintillation analysis. The class given is cell membranes. A general note: Displacement assays read how much labelled ligand stays bound in the presence of the test substance.
Test [2] has as its target Sigma non-opioid intracellular receptor 1 (Cavia porcellus, UniProt Q60492). Briefly: Displacement of [3H](+)-pentazocine from sigma 1 receptor in guinea pig brain membrane by scintillation analysis. The test is classed as cell membranes.
The next test deals with MCF7. The test is described as follows: Cytotoxicity against human MCF7 cells after 96 hrs by crystal violet staining. The test is classed as functional, cell-based. Particulars: MCF7, 96 h. In a few lines: as §1
The subject of the next test is RT-4. The test is described as follows: Cytotoxicity against human RT4 cells after 96 hrs by crystal violet staining. The class given is functional, cell-based. The settings on record: RT-4, 96 h. Put shortly: as §1
Another test has as its system A-427. Briefly: Cytotoxicity against human A427 cells after 96 hrs by crystal violet staining. The test is classed as functional, cell-based. Particulars: A-427, 96 h. In a few lines:
as §1

The next test has as its system DAN-G. The test is described as follows: Cytotoxicity against human DAN-G cells after 96 hrs by crystal violet staining. The test is classed as functional, cell-based. In a few lines: as §1
Test [3] can be described thus: Selectivity ratio of IC50 for sigma 2 receptor in rat liver membrane to IC50 for sigma 1 receptor in guinea pig brain membrane. The test is classed as cell membranes.
Test [4] can be described thus: Cytotoxicity against human LCLC-103H cells after 96 hrs by crystal violet staining. The test is classed as functional, cell-based. Put shortly:
as §1

Test [5] is described as follows: Selectivity for sigma 2 receptor in rat liver membrane over sigma 1 receptor in guinea pig brain membrane. The class given is cell membranes.
For test [6], the target named is Sigma non-opioid intracellular receptor 1 (Cavia porcellus) (UniProt Q60492). Briefly: Displacement of [3H](+)-pentazocine from sigma 1 receptor in guinea pig brain membrane at 1 uM by scintillation analysis. The test is classed as cell membranes. In a few lines: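 Guinea pig brain homogenate (about 75 µg protein) incubated with test compound, 2 nM [3H]-(+)-pentazocine (Kd 2.9 nM) in 50 mM Tris pH 7.4, 180 min at 37 °C. Nonspecific binding with 10 µM unlabeled (+)-pentazocine. Rapid filtration, water washes, solid scintillator counting. Ki by Cheng–Prusoff from six-concentration competition curves, triplicates, mean ± SEM of three experiments; single-point lines give inhibition at 1 µM.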
Sigma non-opioid intracellular receptor 1 (Cavia porcellus), sequence (Q60492 whole entry): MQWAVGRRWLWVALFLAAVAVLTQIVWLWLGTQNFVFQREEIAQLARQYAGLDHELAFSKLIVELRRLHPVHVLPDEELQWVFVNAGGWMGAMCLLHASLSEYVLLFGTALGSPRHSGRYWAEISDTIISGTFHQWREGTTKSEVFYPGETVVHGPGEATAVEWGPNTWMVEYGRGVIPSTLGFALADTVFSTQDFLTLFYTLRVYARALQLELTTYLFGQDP

Sigma non-opioid intracellular receptor 1, sequence (Q60492 whole entry): as above

As for `C=CCN1C[C@H]2[C@H](OCc3ccccc3)CC[C@@H]1CN2Cc1ccc(OC)cc1`, the IC50 (commonly the midpoint of a concentration-inhibition curve) worked out at 11.2 µM with 5637; 9.13 µM with MCF7; 14.3 µM in the test with RT-4; 4.61 µM in the test with A-427; 12.7 µM in the test with DAN-G; 19.9 µM in test [4]. The inhibition constant Ki – broadly, a dissociation constant, usually derived from enzyme kinetics or from competition with a known ligand – in test [1] came out at 6.46 µM; in test [2], 0.091 µM. In addition, the Ratio IC50 in test [3] was 70.

For `C=CCN1C[C@@H]2[C@H](Oc3ccccc3)CC[C@H]1CN2Cc1ccc(OC)cc1`, the IC50 is 14 µM in the test on 5637; 12.7 µM with MCF7; 19.1 µM with RT-4; 5.95 µM with A-427; 15.8 µM in the test on DAN-G; > 20 µM in [4]. Moreover, the results for the Ki in [1] and in test [2] were 0.479 µM and 2.12 µM, respectively. In addition, the fold change (FC) in test [5] came out at 5.

As for `C=CCN1C[C@@H]2[C@H](OCc3ccccc3)CC[C@H]1CN2Cc1ccc(OC)cc1OC`, the 50% inhibitory concentration (IC50) in the test with 5637 came to 4.73 µM; in the test with MCF7 it was 5.81 µM; in the test with RT-4, 8.57 µM; in the test on A-427, 3.55 µM; with DAN-G, 4.58 µM; in [4] it was 11.1 µM. The Ki in [1] is 0.4 µM. In test [6], this compound returned an Activity of 20%. The fold change (FC) in test [5] was 5.

For the compound `C=CCN1C[C@H]2/C(=C\c3ccccc3)CC[C@@H]1CN2Cc1ccc(OC)cc1`, the IC50 turned out to be 10.9 µM in the test with 5637; 7.25 µM in the test with MCF7; 14.1 µM in the test with RT-4; 3.93 µM in the test on A-427; 9.82 µM in the test with DAN-G; 17.8 µM in test [4]. Further, the Ki in [1] was 0.566 µM; in [2], 0.104 µM. Besides, the Ratio IC50 in test [3] turned out to be 5.
